{
  "source": "paper PMC7034990",
  "about": "(Science Advances, 2020)",
  "key": {"P574H-CFTR": {"molecular_target": "P574H-CFTR (Homo sapiens, UniProt P13569, P574H)", "test": "Rescue of P574H-CFTR in FRT cells", "format": "cell-based", "conditions": "37 °C or 32 °C", "in_short": "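FRT cells stably co-expressing P574H-CFTR and HS-YFP (H148Q/I152L), plated at 50,000/well. After a PBS wash, cells were stimulated 25 min with forskolin 20 μM plus VX-770 1 μM. Iodide solution was then injected (final I− 100 mM) and YFP fluorescence read at 500/535 nm ex/em. Values were normalized to initial background-subtracted fluorescence. I− influx rate came from an exponential fit of the final 11 s.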"}, "[1]": {"test_system": "F508del/F508del bronchial epithelial cells", "test": "Short-circuit current recordings on primary CF bronchial epithelial cells", "format": "cell-based, human", "in_short": "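Primary bronchial epithelial cells came from lung-transplant bronchi and were differentiated on porous inserts, then kept 2–3 weeks under air-liquid culture. Correctors or DMSO were given in basolateral medium. Epithelia were mounted in a vertical diffusion chamber, bicarbonate saline (126 mM NaCl, 24 mM NaHCO3, 10 mM glucose) both sides, gassed 5% CO2:95% air, 37°C. Voltage was clamped and short-circuit current recorded. ENaC was blocked with amiloride (10 μM).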"}, "[2]": {"test_system": "F508del-CFTR CFBE41o− cells", "test": "Western blot of F508del-CFTR maturation in CFBE41o− cells", "format": "cell-based", "conditions": "24 hours", "in_short": "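Confluent CFBE41o− cells expressing F508del-CFTR were treated with test compounds or DMSO. They were lysed in RIPA with protease inhibitors and cleared at 15,300g, 4°C, 10 min. Lysates were run on SDS-PAGE and immunoblotted with mouse monoclonal anti-CFTR. Immature core-glycosylated band B runs near 150 kDa. Bands were quantified as regions of interest and normalised to GAPDH.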"}, "[3]": {"test_system": "F508del/F508del cultured bronchial epithelia", "test": "Apical fluid pH measurement on CF bronchial epithelia", "format": "cell-based, human", "conditions": "24 hours", "in_short": "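CF bronchial epithelia at air-liquid interface were treated 24 h with correctors or DMSO vehicle. The apical side then received 75 μl low-buffer modified PBS (pH 7.35) containing 100 μM CPT-cAMP and 1 μM VX-770, for 3 h at 37°C, 5% CO2. The recovered fluid was mixed with SNARF-1 (final 0.1 mg/ml), excited at 544 nm, and the 590/640 nm emission ratio converted to pH by calibration curve.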"}, "CFBE41o− cells": {"test_system": "CFBE41o− cells", "test": "Cell viability panel", "format": "cell-based", "conditions": "24 hr, positive controls celastrol or cytochalasin D", "in_short": "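CFBE41o− cells. Proliferation: 5000 cells/well; after 24 h, test compound at several concentrations or DMSO; tracked 24 h by high-content imaging. MTT: 50,000 cells/well; treated 24 h after plating; next day MTT 0.5 mg/ml final, 3 h at 37°C; absorbance at 560 nm. Cell death: 50,000 cells/well, treated 24 h, then Hoechst 33342 plus propidium iodide stain and high-content imaging.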"}, "[4]": {"test_system": "receptors, monoamine transporters, ABC proteins, and hERG channel", "test": "Off-target panel", "conditions": "10 μM"}, "[5]": {"molecular_target": "F508del-CFTR in CFBE41o− cells (Homo sapiens, UniProt P13569, DEL508-508)", "test": "F508del-CFTR half-life after cycloheximide block of protein synthesis", "format": "cell-based", "conditions": "24 hours of treatment then cycloheximide, ARN23765 1 nM, VX-809 1 μM"}},
  "data": [
    {"smiles": "CN(C(=O)c1cccc(-n2nc(C(F)(F)F)c3c2[C@@H](Oc2ccc(C(=O)O)cc2)CCC3)c1)c1ccc2c(c1)OC(F)(F)O2", "note": "[ARN23765]", "values": [
      {"measurement": "P574H-CFTR function", "setting": "P574H-CFTR", "value": "improves the function of P574H-CFTR, particularly in combination with low temperature"},
      {"measurement": "effective concentrations lower compared to VX-809 and VX-661", "setting": "[1]", "value": "more than 5000 times"},
      {"measurement": "time after removal of the compound at which correction can be observed", "setting": "[1]", "value": "up to 36 hours"},
      {"measurement": "improvement in potency (EC50) with respect to VX-809 / presently available corrector drugs", "setting": "[1]; F508del/F508del bronchial epithelial cells", "value": "more than 5000 fold"},
      {"measurement": "EC50", "setting": "[1]; Homo sapiens, Epithelial cell", "value": 0.038, "unit": "nM"},
      {"measurement": "extent of rescue after 72 hours of treatment", "setting": "[1]; VX-809 1 μM or ARN23765 1 nM for 72 hours", "value": "comparable to that of epithelia treated with these correctors for only 24 hours"},
      {"measurement": "F508del-CFTR rescue after 120 hours of treatment", "setting": "[1]; VX-809 1 μM or ARN23765 1 nM for 120 hours, compared to 72 hours", "value": "still maintained"},
      {"measurement": "rescue of F508del-CFTR function", "setting": "[1]; short-circuit current, CF primary bronchial epithelial cells, 24 hours", "value": "decreased at 1 μM"},
      {"measurement": "F508del-CFTR maturation, band C", "setting": "[2]", "value": "at low concentrations was also observed"},
      {"measurement": "pH of the apical fluid, combination of ARN23765 and 4172", "setting": "[3]; ARN23765 10 nM plus 4172 10 μM", "value": "further increased pH to a level significantly higher than that measured with each corrector alone"},
      {"measurement": "pH of the apical fluid, single corrector", "setting": "[3]; ARN23765 10 nM, 4172 10 μM, versus control-treated cells", "value": "significant increase in pH"},
      {"measurement": "effect on cell viability", "setting": "CFBE41o− cells", "value": "did not impair cell proliferation nor caused cell toxicity"},
      {"measurement": "effects on a panel of relevant biological targets", "setting": "[4]", "value": "no alerting effects"},
      {"measurement": "increase of half-life of mature CFTR (band C)", "setting": "[5]", "value": "threefold"}
    ]}
  ]
}
